Measurements taken from the EternaBench riboswitch data.

Tests used:
[1] = test system: MS2 coat protein; test: apparent Kd, MS2 coat protein; higher = weaker binding; RNA-MaP array
Outline: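 RNA designs were transcribed from sequenced DNA templates on an Illumina sequencing chip and then incubated at room temperature with fluorescently labeled MS2 coat protein at 1.5 nM to 3 μM, with or without input ligand, in Tris-HCl pH 7.5 buffer containing KCl, MgCl2, BSA, DTT, tRNA and Tween20. Incubation lasted 0.8–1.5 h at the lowest protein concentrations and 10–20 min at the highest. Apparent Kd is the median of binding-curve fits made for each cluster. Designs measured on fewer than 10 clusters were excluded.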

[2] = test system: MS2 coat protein; test: apparent Kd, MS2 coat protein; higher = weaker binding; RNA-MaP array; FMN 200 µM where present
Outline: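 Stalled E. coli RNA polymerase produced the designs on Illumina sequencing-chip clusters. SNAP-549-labelled MS2 coat protein was added from 0.7 or 1.5 nM, doubling to 3 µM, without and then with constant ligand, in 100 mM Tris-HCl pH 7.5, 80 mM KCl, 4 mM MgCl2, BSA, DTT, yeast tRNA and Tween-20. The apparent Kd is the median of filtered per-cluster fits of green signal normalised to red-channel RNA signal and control-cluster median Fmax.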

[3] = designed as: OFF switch for theophylline, no ligand
[4] = ligand present: theophylline, designed as: OFF switch for theophylline
[5] = designed as: OFF switch for flavin mononucleotide, no ligand
[6] = ligand present: flavin mononucleotide, designed as: OFF switch for flavin mononucleotide
[7] = designed as: ON switch for flavin mononucleotide, no ligand
[8] = ligand present: flavin mononucleotide, designed as: ON switch for flavin mononucleotide
[9] = designed as: OFF switch for tryptophan, no ligand
[10] = ligand present: tryptophan, designed as: OFF switch for tryptophan
[11] = designed as: ON switch for theophylline, no ligand
[12] = ligand present: theophylline, designed as: ON switch for theophylline

AAAACGCAACUCGAUACCAGUACACUGAGUCUUCGCCACGACAUGAGGAUCACCCAUGUGUACCCUUGGCAGCGACAGAGCCACA
apparent Kd [1, 3]: 53.9 nM
apparent Kd [1, 4]: 261 nM

AAAACUAAAGUCAGGAUAUAACGAAUCGAAGAUAGAUAGAAGGGACAUGAGGAUCACCCAUGUGAGGAAGACAA
apparent Kd [1, 5]: 13.1 nM
apparent Kd [1, 6]: 11.1 nM

AAAAGAAGCUGAGGAUAUUGGUUAACAUGAGGAUCACCCAUGUCGUUGGUGGAAAACACCUGACGCAAGAAGGCAGACACUUAU
apparent Kd [1, 7]: 15.7 nM
apparent Kd [1, 8]: 7.81 nM

AAAAGGAUGAUAGGAUAUCAUAACAUGAGGAUCACCCAUGUACAGACGCAACGCUAAACUAGACAUGAGAAGGAUCACAAAACA
apparent Kd [1, 7]: 179 nM
apparent Kd [1, 8]: 82.2 nM

AAAAUCUGGUGAGGAUAUUGUUGAUGAUACAAACAAGAAGGCACGUUGACAUAGCGGGACAACAUGAGGAUCACCCAUGUCACU
apparent Kd [1, 5]: 46.6 nM
apparent Kd [1, 6]: 42.1 nM

AAAUAAGAGGAGAAGGGCAAAAUGUCGAACCGAGCAGGAUAUCCACAGAACAUGAGGAUCACCCAUGUGGUCAAACAGUACAAA
apparent Kd [1, 7]: 54.4 nM
apparent Kd [1, 8]: 39 nM

AAAUAAUCUAGUCCACAAUGUGACUCAGAUACCAGUGCAAAGCUACACCCUUGGCAGCUGGUUACAUGAGGAUCACCCAUGUCGU
apparent Kd [1, 3]: 47.6 nM
apparent Kd [1, 4]: 116 nM

AAAUACGUAAAACAUGAGGAUCACCCAUGUACAUUUAUUACCAGAAGGAGCGCUAAAAGUACCAGCUAGGAUAUGGGAAGCAAC
apparent Kd [1, 7]: 8.05 nM
apparent Kd [1, 8]: 5.83 nM

AAAUGGGAGGUACGCACCACUACAUGAGGAUCACCCAUGUAUAGAAGGCAGGUCUGGACUCGUCCUGAGGAUAUAUGAUUUGAC
apparent Kd [1, 5]: 17.9 nM
apparent Kd [1, 6]: 16.5 nM

AACACGCUGGUAGGAUAUUACAACAUGAUGACUCGUCCAAGAAACAACAUGAGGAUCACCCAUGUUAAGAAGGACCACAAGAAA
apparent Kd [1, 5]: 7.13 nM
apparent Kd [1, 6]: 7.92 nM

AACAGAAGGCAAGGAUAUAAGGGACCCCCAACAUGAGGAUCACCCAUGUUCUAUGAGGCCGAAUUUUAGAAGGUGCGGGACUAG
apparent Kd [1, 7]: 43.9 nM
apparent Kd [1, 8]: 32.2 nM

AACAUGAGGAUCACCCAUGUAGGUACUUCUCGACGGCCUACAAGAAGGUGUUGUAAAGUCAAGAACAAGGAUAUUGUGAUGGCU
apparent Kd [1, 5]: 555 nM
apparent Kd [1, 6]: 371 nM

AACGACAUGAGGAUCACCCAUGUAUACGACCGAAGUGUACGGUAGGAUAUCGACAGCAUAGAUAACGAGAAGGACCCUUUUGGA
apparent Kd [1, 7]: 18.1 nM
apparent Kd [1, 8]: 11.8 nM

AACGAUUAAUCGGCCGCCACUCACAUGAGGAUCACCCAUGUUGUUCUUCCAGGUGGUUCUGUUCCGAGGACCGGGAUUCCGUCCU
apparent Kd [1, 9]: 55.1 nM
apparent Kd [1, 10]: 57.5 nM

AACUGGAAGGAAGGAUAUUCAACCACGAUCAGUGCCAAGCACAUGAGGAUCACCCAUGUUGUCCUGAAGAAGGUCCUAUGUCAA
apparent Kd [1, 5]: 16.3 nM
apparent Kd [1, 6]: 11.5 nM

AAGUCAGGAGGCGAUACCAGUUACGACAUGGCCAGUUACAUGAGGAUCACCCAUGUGCGGAACCCUUGGCAGCGCUUACAUCGCU
apparent Kd [1, 3]: 23.1 nM
apparent Kd [1, 4]: 165 nM

AAUUUUAUGAAAGGAUAUGUGUGCUGGUCCAUCACAGAAGGUUCAAGGAGAUGGAUAUAACGACAUGAGGAUCACCCAUGUGCU
apparent Kd [1, 7]: 32 nM
apparent Kd [1, 8]: 22.1 nM

ACACGCUAAGGAUAUACAUGAGGAUCACCCAUGUUAAAAGUUAAAUAGGAAUGAUACCGUAGAAGGUAGGAUGA
apparent Kd [1, 5]: 13.2 nM
apparent Kd [1, 6]: 11.4 nM

ACAUGAGGAUCACCCAUGUGGUCGGCUAUCUACCCAAUGGGCGAGGAUAUCGAGGCAAGAUAAUUCGAGAAGGCGCGUAAGAUA
apparent Kd [1, 5]: 101 nM
apparent Kd [1, 6]: 47.4 nM

ACAUGAGGAUCACCCAUGUUCACGGUUCACGAAGUCUAAAGCUAGGAUAUCAUUGGGUGGGCGCAUGAGAAGGAGCUUCCCGUA
apparent Kd [1, 7]: 70.1 nM
apparent Kd [1, 8]: 44.3 nM

ACAUGAGGAUCACCCAUGUUGAACUACCAUCGAGGACCGGUACGGCCGCCACUCGCGUUCUCCUUAGCAUCAAGGUCCGCGAAAC
apparent Kd [1, 9]: 13.3 nM
apparent Kd [1, 10]: 12.7 nM

ACGAGACGUCUGGAUACCAGCCCAGCGAUAAACAUGAGGAUCACCCAUGUCAAACCACCCGGCCCUUGGCAGCCACGUACCUCAC
apparent Kd [1, 11]: 14.5 nM
apparent Kd [1, 12]: 10 nM

ACGAGCCUAGGAUAUACAUGAGGAUCACCCAUGUGACUGAACACUCCGGUAUGUGCGGGUAGAAGGAGGUUCCA
apparent Kd [1, 5]: 16.3 nM
apparent Kd [1, 6]: 16.8 nM

ACUCAACAUGAGGAUCACCCAUGUACUCCAAACAAAGGAUAUUGUGAGUUAAUAUGCAUGCAAGAAGGUUGGUUCA
apparent Kd [1, 7]: 42.8 nM
apparent Kd [1, 8]: 36.3 nM

ACUCUCGGCUAAGGAUAUCUCCGACUGACCAAUAGAGAAGGUAGUCGACGUGCGAUCAGACAUGAGGAUCACCCAUGUGAAAUC
apparent Kd [1, 7]: 7.07 nM
apparent Kd [1, 8]: 7.14 nM

ACUGGACAUGAGGAUCACCCAUGUGGCGAUACCAGUUUCAGCGGGAACCCUUGGCAGCGCGGUGCCGGCCAUAGAAGUUCUGGGA
apparent Kd [1, 11]: 51.4 nM
apparent Kd [1, 12]: 60.1 nM

AGAAAUGUAUUAGGAUAUUGGCGCGUAUUACGACAAGAAGGAAUACAUGAGGAUCACCCAUGUAACCCGCUCCGCGGUCCAUGG
apparent Kd [1, 5]: 101 nM
apparent Kd [1, 6]: 64.3 nM

UUUAUUUAGGCAGGAUAUACAUGUAUAUAUAAUUUUUUAUAUAUUAUUACAUGAGGAUCACCCAUGUAGAAGGGCCUUAUUAUA
apparent Kd [2, 5]: 41.9 nM
apparent Kd [2, 6]: 54.7 nM

UUUAUUUUGCAAGGAUAUGUUUAAUUUUAGUUUCCUUACACAUGAGGAUCACCCAUGUUAUACUUACAGAAGGUGCGUAAUUUU
apparent Kd [2, 5]: 130 nM
apparent Kd [2, 6]: 103 nM

UUUAUUUUUACAGGAUAUCAUCUAUAUAUCACAUGCACAUGUUUACAUGAGGAUCACCCAUGUUUUGAGAAGGGUAAUGAAACA
apparent Kd [2, 7]: 79.6 nM
apparent Kd [2, 8]: 59 nM

UUUCGGCAUGUAGGAUAUGGGUCCGAUUAGGAUUUAGAAGGACAUGAGGAUCACCCAUGUGCAUUUAAUUGGUCAUUACCUUUU
apparent Kd [2, 5]: 62.9 nM
apparent Kd [2, 6]: 74 nM

UUUGCAUUCCGAGGAUAUUCAUAUAAUAAAUAAACAUGAGGAUCACCCAUGUGGCGAAAGCCUAGGGAGAAGGCGGAAUGCUUU
apparent Kd [2, 7]: 184 nM
apparent Kd [2, 8]: 22 nM

UUUGCAUUCCGAGGAUAUUCAUAUAAUAAAUAAACAUGAGGAUCACCCAUGUGGCGAUAGCCUAGGGAGAAGGCGGUUUGCUUU
apparent Kd [2, 7]: 87.7 nM
apparent Kd [2, 8]: 29.6 nM

UUUGGGUGGCUGGAGGAUAUUCGAGUGGUUACAUGAGGAUCACCCAUGUGUCGCGCGGUACGCGAGGAGAAGGCUGGCGGCCGUU
apparent Kd [2, 7]: 79.7 nM
apparent Kd [2, 8]: 37 nM

UUUGUGUCAGGAUAUGAGUAGUAGAACAAUAGUACUACUACUCAGAAGGGACAUGAGGAUCACCCAUGUUCCUC
apparent Kd [2, 5]: 19.3 nM
apparent Kd [2, 6]: 88.3 nM

UUUUAACAUGAGGAUCACCCAUGUGAGGAUAUCGAAAUUUAUAUUAAUAUUAUUAAAACGAGAAGGCACAUUUU
apparent Kd [2, 5]: 63.1 nM
apparent Kd [2, 6]: 82.8 nM

UUUUAACAUGAGGAUCACCCAUGUGAGGAUAUCGAAAUUUAUAUUAAUAUUAUUAAUACGAGAAGGCACAUUUU
apparent Kd [2, 5]: 36.9 nM
apparent Kd [2, 6]: 61.8 nM

UUUUAACAUGAGGAUCACCCAUGUGAGGAUAUCGAAAUUUAUAUUUAUAUUAAUUUAUCGAGAAGGCACAUUUU
apparent Kd [2, 5]: 149 nM
apparent Kd [2, 6]: 164 nM

UUUUAACAUGAGGAUCACCCAUGUGAGGAUAUCGAAAUUUAUAUUUAUAUUAAUUUUACGAGAAGGCACAUUUU
apparent Kd [2, 5]: 112 nM
apparent Kd [2, 6]: 125 nM

UUUUCGCGCGCAGGAUAUCCCAUGUGGUUCACACAUGAGGAUCACCCAUGUUUCACCCAUGUGCGGGAGAAGGGUGCGCGUUUC
apparent Kd [2, 7]: 368 nM
apparent Kd [2, 8]: 189 nM

UUUUGGCAUGUAGGAUAUGGGUCCGAUUAGGAUUUAGAAGGACAUGAGGAUCACCCAUGUGCAUUUAAUUGGUCUUUAUUUUUU
apparent Kd [2, 5]: 64.1 nM
apparent Kd [2, 6]: 85.6 nM

UUUUUACAUGAGGAUCACCCAUGUCAGGAUAUCCUUAUAUUUUAUUAUUUUAUUUUUUGGAGAAGGGACUAUUA
apparent Kd [2, 5]: 367 nM
apparent Kd [2, 6]: 225 nM

UUUUUACAUGAGGAUCACCCAUGUCAGGAUAUGAUUAUAUUUUAUUAUUUUAUUUUUUUCAGAAGGGACUAUUA
apparent Kd [2, 5]: 117 nM
apparent Kd [2, 6]: 56.9 nM

UUUUUACUUGCAGGAUAUGGAGACAUGAGGAUCACCCAUGUAUGAGGAGCUAAAUUAUGCUGUGGCCAGAAGGGUAUUGUUCUU
apparent Kd [2, 7]: 66.6 nM
apparent Kd [2, 8]: 58.8 nM

UUUUUAGCAGGAUAUAUCCACGACCACAUGAGGAUCACCCAUGUGGCCGCUUGAGGUUGUAUAGAAGGGCUUUUUU
apparent Kd [2, 5]: 14 nM
apparent Kd [2, 6]: 14.8 nM

UUUUUAUAACAAGGAUAUACUAAACAUGAGGAUCACCCAUGUAAUAUUAUGAGUGAGAGAGAGAAGUAGAAGGUGUAUUAUUUU
apparent Kd [2, 5]: 96 nM
apparent Kd [2, 6]: 120 nM

UUUUUAUUUAUAGGAUAUGGAAACAUGAGGAUCACCCAUGUAUGAUAAGAUAAAUUAUGAUAUGGCCAGAAGGAUAUUAUUUUU
apparent Kd [2, 7]: 31 nM
apparent Kd [2, 8]: 34.8 nM

UUUUUCUCAGGAUAUACAUGAGGAUCACCCAUGUAUAUUAGGAAUAAUACAUGGGAAUGUAGAAGGGAGCUCAU
apparent Kd [2, 5]: 128 nM
apparent Kd [2, 6]: 98.4 nM

UUUUUGUCAGGAUAUGAGUAGUAGUACUAUUGUUUUAUUAUUUAGAAGGGACAUGAGGAUCACCCAUGUUUCUC
apparent Kd [2, 5]: 14.9 nM
apparent Kd [2, 6]: 15.9 nM

UUUUUGUGAGGAUAUGGAAUAUCUUCUAUUUAUUAUUAAUUCCAGAAGGCACAUGAGGAUCACCCAUGUAUUUU
apparent Kd [2, 5]: 19.9 nM
apparent Kd [2, 6]: 25.2 nM

UUUUUGUGAGGAUAUUAGUAGUAAAUAAAUAAAAUUAUUACUGAGAAGGCACAUGAGGAUCACCCAUGUUCCUU
apparent Kd [2, 5]: 14.8 nM
apparent Kd [2, 6]: 68.1 nM

UUUUUUUUAUGAGGAUAUAUUUUACAUACAAAACAUGAGGAUCACCCAUGUGUUGUCCCAUGUUUAUAGAAGGCAUUUUUUUUU
apparent Kd [2, 7]: 418 nM
apparent Kd [2, 8]: 598 nM
